Test results reported in ChEMBL document CHEMBL1143960.
Active and inactive are the calls of the source. The rule behind the calls is not given here.

Columns and labels:
Type in all cases: functional, cell-based
[1] = system: PC-3M; assay: Anti-invasive activity against human PC3M cells at 50 nM
[2] = system: PC-3M; assay: Antiproliferative activity against human PC3M cells at 5 to 50 nM by MTT assay
[3] = system: PC-3M; assay: Effect on baseline transepithelial resistance in human PC3M cells
In short: (§1)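 PC-3M plated at confluency on Transwell filters (0.4 µm pores) in complete medium with 25 mM Hepes, pH 7.4. Cultured with or without CT (50 nM). TER measured in duplicate wells every 12 h with a voltohmmeter. Values blank-subtracted (filter plus bathing medium) and normalized to filter area.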

[4] = system: PC-3M; assay: Effect on paracellular permeability of calcitonin-treated human PC3M cells
In short: (§2)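 PC-3M grown at confluency on Transwell filters in complete medium until TER developed. Tetramethylrhodamine-dextran (4 kDa, 1 mg/mL in HBSS) added to upper chamber, HBSS in lower.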

[5] = system: PC-3M; assay: Effect on calcitonin-stimulated decrease in transepithelial resistance in human PC3M cells; in short: as §1
[6] = system: PC-3M; assay: Effect on paracellular permeability of human PC3M cells; in short: as §2
[7] = system: PC-3M; assay: Cytotoxicity against human PC3M cells at 50 nM by MTT assay

Row | SMILES | Activity [1] | Activity [2] | other results
1 | C/C1=C\[C@H](OC(=O)NCc2ccccc2)C[C@@](C)(O)/C=C/[C@H](C(C)C)CC/C(C)=C/CC1 | Active | Active | –
2 | C/C1=C\C[C@@H](O)/C(C)=C/[C@H](O)C[C@@](C)(O)/C=C/[C@H](C(C)C)CC1 | Active | – | –
3 | CCNC(=O)O[C@H]1/C=C(\C)CC/C=C(\C)CC[C@@H](C(C)C)/C=C/[C@](C)(O)C1 | Active | Active | Activity [3]: Active; Activity [4]: Active; Activity [5]: Active; Activity [6]: Active
4 | C/C1=C\[C@H](O)C[C@@](C)(O)/C=C/[C@H](C(C)C)C[C@@H](O)/C(C)=C/CC1 | Active | – | Activity [7]: inactive
5 | C/C1=C\[C@H](O)C[C@@](C)(O)/C=C/[C@H](C(C)C)CC/C(CO)=C/CC1 | Active | – | –
6 | C/C1=C\[C@H](OC(=O)NCCCl)C[C@@](C)(O)/C=C/[C@H](C(C)C)CC/C(C)=C/CC1 | Active | Active | –
7 | C/C1=C\CC/C(CO)=C/[C@H](O)C[C@@](C)(O)/C=C/[C@H](C(C)C)CC1 | Active | – | –
